Sampled rows, rich in hits. Any-hit rate of the full collection: about 2.3%.
TRPC4 act – opens the mouse TRPC4 cation channel; HEK293 TRPC4beta/mu-opioid, Fluo4 calcium fluorescence; stronger effect = higher value; B-score at 10 µM; AID 2237; hit rate 0.49% among 310,000;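 active = B-score above 5 SD of library B-scores, and initial fluorescence ratio not above library mean plus 5 SD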;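 also: positive B-score marks a calcium rise read as TRPC4 activation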
Target sequence (Q9QUQ5 whole entry, looked up): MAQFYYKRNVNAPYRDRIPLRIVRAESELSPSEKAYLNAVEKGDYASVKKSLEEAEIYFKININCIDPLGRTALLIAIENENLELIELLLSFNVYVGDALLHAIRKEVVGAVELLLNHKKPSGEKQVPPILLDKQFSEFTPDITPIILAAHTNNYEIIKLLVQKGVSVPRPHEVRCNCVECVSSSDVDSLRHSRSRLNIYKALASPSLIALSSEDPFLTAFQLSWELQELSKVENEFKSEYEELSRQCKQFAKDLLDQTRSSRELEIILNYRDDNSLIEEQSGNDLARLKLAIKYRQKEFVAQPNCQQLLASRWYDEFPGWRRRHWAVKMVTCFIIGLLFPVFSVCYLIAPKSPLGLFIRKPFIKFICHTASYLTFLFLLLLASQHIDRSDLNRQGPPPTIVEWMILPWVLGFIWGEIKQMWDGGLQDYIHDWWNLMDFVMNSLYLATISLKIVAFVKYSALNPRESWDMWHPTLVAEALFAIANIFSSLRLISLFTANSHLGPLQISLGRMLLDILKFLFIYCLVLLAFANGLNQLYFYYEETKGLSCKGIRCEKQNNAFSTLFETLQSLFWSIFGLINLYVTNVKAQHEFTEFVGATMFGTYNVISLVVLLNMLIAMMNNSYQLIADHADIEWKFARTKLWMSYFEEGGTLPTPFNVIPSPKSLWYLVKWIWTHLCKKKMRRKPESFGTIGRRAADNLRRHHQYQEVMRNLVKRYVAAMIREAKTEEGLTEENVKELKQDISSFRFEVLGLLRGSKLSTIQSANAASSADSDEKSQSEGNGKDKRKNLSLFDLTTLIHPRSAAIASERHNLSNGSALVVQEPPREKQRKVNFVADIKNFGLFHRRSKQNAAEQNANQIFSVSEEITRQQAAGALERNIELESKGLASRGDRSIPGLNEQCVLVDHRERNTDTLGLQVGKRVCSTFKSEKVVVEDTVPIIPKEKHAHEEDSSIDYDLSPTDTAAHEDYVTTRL
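Material: HEK293 stable line with TRPC4beta plus mu-opioid receptor; technique: Fluo4 calcium-sensitive dye fluorescence, kinetic, 1 Hz baseline; timing: Fluo4 dye loading 45 min at room temperature, 110 s recording; controls: assay buffer as low control, maximal DAMGO as high control; read-out: integrated baseline-normalised fluorescence ratio, converted to per-well B score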
TRPC6 inhibitor – blocks the mouse TRPC6 cation channel. hit rate 1.1% among 310,000. B-score at 10 µM. Q61143. AID 2553. HEK293-TRPC6, membrane potential dye, ACh-evoked depolarization; stronger effect = lower value;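 active = B-score under library mean minus 3 SD, initial fluorescence not abnormally high, positive integrated signal ratio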;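 also: B-score derived from integrated fluorescence ratio over the kinetic read; more negative B-score means stronger inhibition of depolarization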
TRPC4 potent – TRPC4 (mouse) allosteric potentiation; Q9QUQ5; HEK293 TRPC4beta/mu-opioid, DAMGO EC20, Fluo-4 Ca2+ flux; stronger effect = higher value; B-score at 10 µM; hit rate 0.42% among 310,000; AID 2227;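 active = B-score of calcium response area above 5 SD of library B-scores, with initial fluorescence ratio within 5 SD of library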;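 also: B-score of integrated fluorescence ratio over time as area under calcium response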
TRPC4 inh – inhibitors of mouse TRPC4 channel. Q9QUQ5. HEK293 TRPC4beta/mu-opioid, DAMGO-evoked Fluo4 calcium flux; stronger effect = lower value. B-score at 10 µM. hit rate 0.39% among 300,000. AID 2247;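 active = B-score over 3 SD under the library average, no early fluorescence shift, positive overall ratio signal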
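Assay system: HEK293 cells with stable TRPC4beta plus mu-opioid receptor expression. Dosing: single dose. Measured by: Fluo4 Ca2+ flux fluorescence. Also added: DAMGO in two steps, submaximal then maximal. Read-out: B score from integrated Fluo4 fluorescence ratio.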
TRPC6 activator – activates the mouse TRPC6 cation channel. Q61143. hit rate 0.13% among 310,000. AID 2550. HEK293-TRPC6 membrane potential dye fluorescence; stronger effect = higher value. B-score at 10 µM;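 active = B-score of the integrated fluorescence ratio above library mean plus 3 SD, and starting fluorescence ratio within library mean plus 5 SD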;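 also: higher score means more depolarization so channel activation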
TRPC4 sel inh 2 – mouse TRPC4 off-target activity of TRPC6 inhibitors, second screen; inhibition, % at 10 µM; shares compounds with TRPC6 inhibitor; HEK293 TRPC4/MOR, membrane potential dye fluorescence; channel activated by saturating DAMGO dose; hit rate 42% among 920; AID 2776;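 active = compounds whose fluorescence signal differed from control wells by over 3 SD, either direction, in both duplicate plates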
TRPC4 spec – mouse TRPC4 off-target activity of TRPC6 inhibitors. shares compounds with TRPC6 inhibitor. HEK293 TRPC4/mu-opioid, membrane potential fluorescence. activity change, negative = inhibition, % at 10 µM. hit rate 61% among 920. AID 2777;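 active = rise or fall in signal beyond 3 SD of buffer-only wells in both replicate plates, either sign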;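 also: integrated kinetic ratio of fluorescence range over baseline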
HEK293 MPD ctr 2-1 – parental HEK293 nonspecific activity of TRPC6 inhibitors, second screen. shares compounds with TRPC6 inhibitor. parental HEK293 membrane potential dye fluorescence; maximal acetylcholine challenge after compound addition. signal change vs control, % at 10 µM. hit rate 31% among 920. AID 2779;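 active = membrane potential signal moving either way by over 3 SD of the maximum-effect control, in both duplicate plates, meaning non-specific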
HEK293 MPD ctr-1 – checks TRPC6 inhibitor effects in parental HEK293 cells; shares compounds with TRPC6 inhibitor; parental HEK293 membrane potential dye fluorescence; membrane potential signal change, % at 10 µM; hit rate 60% among 920;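 active = membrane potential signal shifting up or down by more than 3 SD of buffer-only wells, on both duplicate plates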
HEK293 MPD ctr-2 – parental HEK293 nonspecific activity of TRPC6 modulators; AID 488924; membrane potential signal change, % at 10 µM; membrane potential dye fluorescence; shares compounds with TRPC6 inhibitor; hit rate 51% among 2,400;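 active = membrane potential signal moves up or down beyond 5 SD from buffer-only wells, on both duplicate plates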
HEK293 MPD ctr 2-2 – second counter-screen for TRPC6 modulators: effect in parental HEK293 cells; shares compounds with TRPC6 inhibitor; membrane potential dye fluorescence; after compound, maximal acetylcholine stimulation; inhibition, % at 10 µM; hit rate 14% among 2,400;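 active = membrane potential signal drops by more than 5 SD from the mean control signal, in both duplicate plates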;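 also: plate controls were acetylcholine ECmax control wells for no effect and buffer only wells for full effect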
TRPC4 ctr mod – selectivity of TRPC6 modulators against mouse TRPC4. hit rate 69% among 2,400. percent change from control (negative = decrease, positive = increase), % at 10 µM. HEK293 TRPC4/mu-opioid, membrane potential fluorescence. shares compounds with TRPC6 inhibitor;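 active = membrane potential signal moved up or down beyond 5 SD of buffer control wells, in both duplicate plates, actives on both sides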;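 also: plate controls were assay buffer wells for no effect and DAMGO maximal-effect wells for full effect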
TRPC4/MOR inh 2 – second check of whether TRPC6 modulators also affect mouse TRPC4; shares compounds with TRPC6 inhibitor; HEK293 TRPC4/mu-opioid, membrane potential dye fluorescence; stimulated with maximal-effect DAMGO; inhibition, % at 10 µM; hit rate 55% among 2,400; AID 488928;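 active = drop in membrane potential signal beyond 5 SD of the control wells in both duplicate plates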;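 also: TRPC4 counter screen for TRPC6 hits run under conditions tuned for TRPC6 not TRPC4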
TRPC6 block conf – confirmation of mouse TRPC6 inhibitors. shares compounds with TRPC6 inhibitor. inhibition, % at 10 µM. HEK293-TRPC6, membrane potential dye, ACh-evoked depolarization. hit rate 43% among 3,300;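 active = fluorescence ratio falls more than 5 SD below the full-stimulation control mean, in both duplicate runs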;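 also: integrated fluorescence ratio of peak minus minimum over baseline after agonist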
TRPC6 act confirm – confirmation of mouse TRPC6 activators; shares compounds with TRPC6 inhibitor; HEK293-TRPC6 membrane potential dye fluorescence, FDSS; activation, % at 10 µM; hit rate 11% among 2,800; AID 488961;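 active = ratio signal rise beyond 5 SD above unstimulated control wells' mean, seen in both duplicate runs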;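 also: plate controls were buffer EC0 wells for no effect and acetylcholine ECmax response for full effect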
* marks the source's active call; other numbers are inactive results; i = inactive; · = not tested or not shown; + = active, no number.

SMILES	TRPC4 act	TRPC6 inhibitor	TRPC4 potent	TRPC4 inh	TRPC6 activator	HEK293 MPD ctr-2	HEK293 MPD ctr 2-2	TRPC4 ctr mod	TRPC4/MOR inh 2	TRPC6 block conf	TRPC6 act confirm	others
Cc1c(C(O)CN2CCN(Cc3ccc4c(c3)OCO4)CC2)c2ccccc2n1C (stereo not given)	i	-5.1*	i	i	i	i	i	11%*	88%*	55%*	i
COc1ccccc1CNC(=O)COC(=O)c1ccccc1-c1ccccc1	i	i	i	i	i	·	·	·	·	·	·
COc1ccc(-n2c(-c3ccc(Br)cc3)nc(=S)c3c2CCCC3)cc1	i	i	i	i	i	·	·	·	·	·	·
CC(C)c1ccc(N(CC(=O)NC2CCCCC2)C(=O)CCC(=O)Nc2ccccn2)cc1	i	i	i	i	i	·	·	·	·	·	·
CN(C)CCCNc1ccc(-c2nn(C)c(=O)c3ccccc23)cc1[N+](=O)[O-]	i	-7.9*	i	i	i	·	·	·	·	i	i	TRPC4 sel inh 2=44%*;TRPC4 spec=-26%*;HEK293 MPD ctr 2-1=i;HEK293 MPD ctr-1=-244%*
CC(C)CCNC(=O)Cn1c(NCCC(C)C)nc2c1c(=O)n(C)c(=O)n2C	i	i	i	i	i	·	·	·	·	·	·
CCCN1Cc2cccc(C(=O)NCCc3cccc(C)c3)c2C1=O	i	i	i	i	i	·	·	·	·	·	·
Cc1cccc(-n2c(CNC(=O)c3ccc(S(=O)(=O)N(C)C)cc3)nnc2SCC(=O)Nc2ccc(F)cc2)c1	i	i	i	i	i	·	·	·	·	·	·
CC1(C)C(=O)N(c2ccccc2Cl)C(=O)c2ccccc21	i	i	i	i	i	·	·	·	·	·	·
CCOC(=O)c1sc2nc(C)nc(NCCc3ccccn3)c2c1C	i	i	i	i	i	·	·	·	·	·	·
COC(=O)C(NC(=O)c1ccc(C)cc1)(Nc1cccc(C)n1)C(F)(F)F (stereo not given)	i	-7.2*	i	i	i	·	·	·	·	63%*	·	TRPC4 sel inh 2=i;TRPC4 spec=i;HEK293 MPD ctr 2-1=i;HEK293 MPD ctr-1=i
Oc1ccccc1Nc1nc(NCC2CCCO2)c2ccccc2n1 (stereo not given)	i	-15*	i	i	i	·	·	·	·	75%*	i	TRPC4 sel inh 2=28%*;TRPC4 spec=-22%*;HEK293 MPD ctr 2-1=i;HEK293 MPD ctr-1=-273%*
N#CC(c1ccccc1)N(CCCCl)C(=O)c1ccccc1 (stereo not given)	i	i	i	i	i	·	·	·	·	·	·
CCN1C(=O)C(CC(=O)Nc2ccc(F)cc2)N(CCCN2CCN(c3ccc(F)cc3)CC2)C1=S (stereo not given)	i	-6.5*	i	i	i	i	i	i	47%*	44%*	i
Cc1nnsc1C(=O)N/N=C/c1ccc2ccccc2c1O	i	-7.6*	i	i	i	·	·	·	·	i	·	TRPC4 sel inh 2=i;TRPC4 spec=27%*;HEK293 MPD ctr 2-1=-47%*;HEK293 MPD ctr-1=19%*
Nc1nc(SCC(=O)N2CCCc3ccccc32)[nH]c(=O)c1-c1ccccc1	i	-6.5*	i	i	i	180%*	i	34%*	i	i	·
Cc1ncccc1C(=O)N1CCCC(C(=O)c2ccc3c4c(cccc24)CC3)C1 (stereo not given)	i	i	i	i	i	·	·	·	·	·	·
CCCCCCN1C=CC=C/C1=C\C=C(C#N)C#N	i	i	i	i	13*	253%*	i	75%*	i	i	102%*
Nc1nc(N2CCCCC2)nc2ccccc12	i	-11*	i	-8*	i	-212%*	i	-42%*	92%*	70%*	i
CCN(CC)CCOC(=O)c1ccc(NC(=O)C2(c3ccccc3)CCCC2)cc1	i	-5.2*	i	i	i	125%*	i	16%*	58%*	i	·
COc1cc(Nc2c3ccccc3nc3ccccc23)cc(OC)c1OC	i	-7.1*	i	i	i	-132%*	i	-38%*	60%*	i	i
O=[N+]([O-])c1cccc(-c2c[n+]3c(n2-c2ccccc2)SCC3)c1	i	-5.2*	i	i	i	i	i	i	34%*	47%*	i
Cc1ccc2nc(Nc3ccc(C)c(C)c3)c3nncn3c2c1	i	i	i	i	i	·	·	·	·	·	·
COc1ccccc1N/C(=N/S(=O)(=O)c1ccc(C)cc1)c1ccc(Cl)cc1	i	i	i	i	i	·	·	·	·	·	·
Cc1cc2c3c(ccc(C)c3n1)N=CN2c1ccccc1	i	-8.1*	i	i	i	-240%*	77%*	-46%*	66%*	52%*	i
Cc1ccc(Nc2c(-c3ccc(C)o3)nc3ncccn23)cc1	i	i	i	i	i	·	·	·	·	·	·
CCOC(=O)c1c(NC(=O)CC)sc(C(C)=O)c1C	i	i	i	i	i	·	·	·	·	·	·
Cc1ccc(-c2c[n+](Cc3ccc(Cl)cc3)c3n2CCC3)cc1	i	i	i	i	i	·	·	·	·	·	·

Screening results (PubChem)
